Reference: ChEMBL document CHEMBL1649503, “Alkoxyalkyl esters of 9-(s)-(3-hydroxy-2-phosphonomethoxypropyl) adenine are potent and selective inhibitors of hepatitis B virus (HBV) replication in vitro and in HBV transgenic mice in vivo” (Antimicrob Agents Chemother, 2009)

How the values were obtained:
HepG2 [1] = assay: Drug metabolism in human HepG2 cells assessed as unidentified metabolite uptake at 10 uM after 24 hrs; assay type: ADME, cell-based; details: hepg2, 24 h
Outline: (§1)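 Nearly confluent HepG2 flasks got 14C-labeled drug (final 10 µM, 50 mCi/mmol) for 24 h. Cells were washed with cold PBS, lysed in water by two freeze-thaw cycles and sonication, then extracted with cold TCA (8% final) and centrifuged at 4°C. Supernatant was counted and analyzed by SAX ion-exchange HPLC, with metabolites assigned by retention versus reference standards.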

Hepatitis B virus [2] = assay: Antiviral activity against HBV infected in transgenic mouse assessed as decrease in liver viral DNA level at 4 mg/kg, po administered daily for 14 days measured post last dose; assay type: functional
Outline: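 Homozygous male and female HBV transgenic mice (founder 1.3.32; 22.2 ± 2.8 g) received drug in distilled water by oral gavage, 0.1 ml/10 g, at 7 µmol/kg (4 mg/kg) daily for 14 days. About 0.1 g liver was lysed at necropsy, and DNA was extracted with phenol-chloroform. HBV DNA was measured by qPCR normalized to GAPDH, using duplicate CTs against a dilution standard curve, in relative units/µg cell DNA.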

[3] = Tmax in Swiss-Webster mouse liver at 10 mg/kg, ip after 24 hrs; assay type: ADME, organism-based; parameters: dose 10 mg/kg, route intraperitoneal
Outline: (§2)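 Female Swiss-Webster mice (about 25 g) each got a single 10 mg/kg dose of the 14C-labeled (8-14C) ester (50 mCi/mmol) in 0.7% saline, by oral gavage or ip injection. Blood was taken at 1, 3, 6, 12 and 24 h, and liver, spleen, kidney, lung, heart and brain were excised, washed and weighed. Radioactivity was measured by scintillation counting as µM plasma equivalents or nmol/g tissue, mean of three per time point.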

Lung [4] = assay: AUC in Swiss-Webster mouse lung assessed per gram of tissue at 10 mg/kg, po after 24 hrs; assay type: ADME, organism-based; parameters: time < 24 hr, dose 10 mg/kg, route oral; details: in vivo; outline: as §2
Hepatitis B virus [5] = assay: Antiviral activity against HBV harboring RNA polymerase L180M mutant gene infected in human HuH7 cells assessed as decrease in viral transient transfection after 5 days; details: Huh-7, 5 days
Liver [6] = assay: Cmax in Swiss-Webster mouse liver assessed per gram of tissue at 10 mg/kg, po after 24 hrs; assay type: ADME, organism-based; parameters: dose 10 mg/kg, route oral; details: in vivo; outline: as §2
[7] = Tmax in Swiss-Webster mouse heart at 10 mg/kg, po after 24 hrs; assay type: ADME, organism-based; parameters: dose 10 mg/kg, route oral; outline: as §2
Mus musculus [8] = assay: Toxicity in transgenic mouse at 30 to 100 mg/kg, po assessed as mortality after 7 days; assay type: organism-based; parameters: dose 30-100 mg/kg, route oral; details: in vivo, 168 h
[9] = Tmax in Swiss-Webster mouse kidney at 10 mg/kg, po after 24 hrs; assay type: ADME, organism-based; parameters: dose 10 mg/kg, route oral; outline: as §2
Heart [10] = assay: AUC in Swiss-Webster mouse heart assessed per gram of tissue at 10 mg/kg, ip after 24 hrs; assay type: ADME, organism-based; parameters: time < 24 hr, dose 10 mg/kg, route intraperitoneal; details: in vivo; outline: as §2
[11] = Cmax in Swiss-Webster mouse plasma assessed per gram of tissue at 10 mg/kg, ip after 24 hrs; assay type: ADME, organism-based; parameters: dose 10 mg/kg, route intraperitoneal; outline: as §2
Brain [12] = assay: AUC in Swiss-Webster mouse brain assessed per gram of tissue at 10 mg/kg, ip after 24 hrs; assay type: ADME, organism-based; parameters: time < 24 hr, dose 10 mg/kg, route intraperitoneal; details: in vivo; outline: as §2
Hepatitis B virus [13] = assay: Antiviral activity against HBV harboring RNA polymerase L180M/M204V mutant gene infected in human HuH7 cells assessed as decrease in viral transient transfection after 5 days; details: Huh-7, 5 days
HepG2 [14] = assay: Drug metabolism in human HepG2 cells assessed as HPMPApp uptake at 10 uM after 48 hrs; assay type: ADME, cell-based; details: hepg2, 48 h
Heart [15] = assay: Cmax in Swiss-Webster mouse heart assessed per gram of tissue at 10 mg/kg, ip after 24 hrs; assay type: ADME, organism-based; parameters: dose 10 mg/kg, route intraperitoneal; details: in vivo; outline: as §2
Spleen = assay: Cmax in Swiss-Webster mouse spleen assessed per gram of tissue at 10 mg/kg, po after 24 hrs; assay type: ADME, organism-based; parameters: dose 10 mg/kg, route oral; details: in vivo; outline: as §2
Lung [16] = assay: Cmax in Swiss-Webster mouse lung assessed per gram of tissue at 10 mg/kg, po after 24 hrs; assay type: ADME, organism-based; parameters: dose 10 mg/kg, route oral; details: in vivo; outline: as §2
Mus musculus [17] = assay: Toxicity in transgenic mouse at 10 mg/kg, po assessed as mortality after 7 days; assay type: organism-based; parameters: dose 10 mg/kg, route oral; details: in vivo, 168 h
Kidney [18] = assay: Cmax in Swiss-Webster mouse kidney assessed per gram of tissue at 10 mg/kg, po after 24 hrs; assay type: ADME, organism-based; parameters: dose 10 mg/kg, route oral; details: in vivo; outline: as §2
Hepatitis B virus [19] = assay: Antiviral activity against HBV harboring RNA polymerase N236T mutant gene infected in human HuH7 cells assessed as decrease in viral transient transfection […]; assay type: functional, organism-based; details: Huh-7
Outline: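 Lamivudine- and adefovir-resistant HBV mutants introduced into Huh7 cells by transient transfection. Compounds were tested in a 5-day assay.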

[20] = Tmax in Swiss-Webster mouse liver at 10 mg/kg, po after 24 hrs; assay type: ADME, organism-based; parameters: dose 10 mg/kg, route oral; outline: as §2
Brain [21] = assay: Cmax in Swiss-Webster mouse brain assessed per gram of tissue at 10 mg/kg, po after 24 hrs; assay type: ADME, organism-based; parameters: dose 10 mg/kg, route oral; details: in vivo; outline: as §2
[22] = Cytotoxicity against human HepG2(2.2.15) cells after 24 hrs by neutral red assay; assay type: cell-based
Outline: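 2.2.15 cells, RPMI 1640 with 2% FBS, dosed daily for nine consecutive days. Viability was read by neutral red uptake, absorbance of internalized dye at 510, 24 h after the last treatment, three cultures per concentration.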

Lung [23] = assay: AUC in Swiss-Webster mouse lung assessed per gram of tissue at 10 mg/kg, ip after 24 hrs; assay type: ADME, organism-based; parameters: time < 24 hr, dose 10 mg/kg, route intraperitoneal; details: in vivo; outline: as §2
Heart [24] = assay: Cmax in Swiss-Webster mouse heart assessed per gram of tissue at 10 mg/kg, po after 24 hrs; assay type: ADME, organism-based; parameters: dose 10 mg/kg, route oral; details: in vivo; outline: as §2
Heart [25] = assay: AUC in Swiss-Webster mouse heart assessed per gram of tissue at 10 mg/kg, po after 24 hrs; assay type: ADME, organism-based; parameters: time < 24 hr, dose 10 mg/kg, route oral; details: in vivo; outline: as §2
[26] = Cmax in Swiss-Webster mouse plasma assessed per gram of tissue at 10 mg/kg, po after 24 hrs; assay type: ADME, organism-based; parameters: dose 10 mg/kg, route oral; outline: as §2
[27] = Tmax in Swiss-Webster mouse spleen at 10 mg/kg, ip after 24 hrs; assay type: ADME, organism-based; parameters: dose 10 mg/kg, route intraperitoneal
Outline: (§3)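 Female Swiss-Webster mice (about 25 g) got one 10 mg/kg dose of the 8-14C-labeled ester (50 mCi/mmol) in 0.7% saline, by oral gavage or intraperitoneal injection. Blood was taken at 1, 3, 6, 12 and 24 h. Liver, spleen, kidney, lung, heart and brain were excised, washed and weighed. Drug plus metabolites were measured by liquid scintillation as µM plasma equivalents or nmol/g tissue. Each time point is the mean of three replicates.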

Liver [28] = assay: AUC in Swiss-Webster mouse liver assessed per gram of tissue at 10 mg/kg, ip after 24 hrs; assay type: ADME, organism-based; parameters: time < 24 hr, dose 10 mg/kg, route intraperitoneal; details: in vivo; outline: as §2
[29] = Oral bioavailability in Swiss-Webster mouse at 10 mg/kg after 24 hrs; assay type: ADME, organism-based; details: in vivo
Outline: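 Same single 10 mg/kg 14C-labeled dose (50 mCi/mmol, 0.7% saline) given to female Swiss-Webster mice orally or ip. Plasma sampled 1–24 h and counted by liquid scintillation. Relative oral bioavailability came from AUCs of drug plus metabolites, computed as printed: […].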

Kidney [30] = assay: Cmax in Swiss-Webster mouse kidney assessed per gram of tissue at 10 mg/kg, ip after 24 hrs; assay type: ADME, organism-based; parameters: dose 10 mg/kg, route intraperitoneal; details: in vivo; outline: as §2
[31] = Tmax in Swiss-Webster mouse plasma at 10 mg/kg, po after 24 hrs; assay type: ADME, organism-based; parameters: dose 10 mg/kg, route oral; outline: as §3
Mus musculus [32] = assay: Toxicity in transgenic mouse at 10 mg/kg, po assessed as morbidity after 7 days; assay type: organism-based; parameters: dose 10 mg/kg, route oral; details: in vivo, 168 h
HepG2 [33] = assay: Drug metabolism in human HepG2 cells assessed as HPMPApp uptake at 10 uM after 24 hrs; assay type: ADME, cell-based; details: hepg2, 24 h; outline: as §1

CCCCCCCCCCCCCCCCOCCCOP(=O)(O)CO[C@H](CO)Cn1cnc2c(N)ncnc21
Drug uptake (HepG2 [1]): 596 pmol | ED50 (Hepatitis B virus [2]; Hepatitis B virus, Liver, 336 h): 0.096 µmol/kg | ED90 (Hepatitis B virus [2]; dose 4 mg/kg): 2.97 µmol/kg | Tmax [3]: 1 h | AUC (Lung [4]): 12.8 nmol·h/g | EC50 (Hepatitis B virus [5]): 1000 nM | EC90 (Hepatitis B virus [5]): 3500 nM | Cmax (Liver [6]): 21.1 nmol/g | Tmax [7]: 1 h | Activity (Mus musculus [8]): Toxic | Tmax [9]: 3 h | AUC (Heart [10]): 3.8 nmol·h/g | Cmax [11]: 2230 nM | AUC (Brain [12]): 0.98 nmol·h/g | EC50 (Hepatitis B virus [13]): 700 nM | EC90 (Hepatitis B virus [13]): 2800 nM | Drug uptake (HepG2 [14]): 444 pmol | Cmax (Heart [15]): 0.57 nmol/g | Cmax (Spleen): 0.22 nmol/g | Cmax (Lung [16]): 2.89 nmol/g | Activity (Mus musculus [17]): Non-toxic | Cmax (Kidney [18]): 5.07 nmol/g | EC50 (Hepatitis B virus [19]): > 100000 nM | EC90 (Hepatitis B virus [19]): > 100000 nM | Tmax [20]: 3 h | Cmax (Brain [21]): 0.07 nmol/g | CC50 at 24 h [22]: > 300000 nM | AUC (Lung [23]): 21.5 nmol·h/g | Cmax (Heart [24]): 0.2 nmol/g | AUC (Heart [25]): 2.69 nmol·h/g | Cmax [26]: 1110 nM | Tmax [27]: 1 h | AUC (Liver [28]): 545.1 nmol·h/g | bioavailability [29]: 64% | Cmax (Kidney [30]): 22.9 nmol/g | Tmax [31]: 1 h | Activity (Mus musculus [32]): Non-toxic | Drug uptake (HepG2 [33]): 888 pmol
